Test results published in ChEMBL document CHEMBL4118112, “Synthesis and Evaluation of the First Fluorescent Antagonists of the Human P2Y2 Receptor Based on AR-C118925” (J Med Chem, 2018).
Values belong to the compound of their own block, whether it stands above or below them. Calls of active or inactive are those of the source. No cut-off for these calls is given here.

Columns and labels:
P2Y purinoceptor 2 [1] = biological target: T1, P2Y purinoceptor 2 (Homo sapiens, UniProt P41231); assay: (§1) Antagonist activity at human P2Y2R expressed in human 1321N1 cells assessed as inhibition of UTPgammaS-activated calcium-mobilization preincubated for 45 mins measured every 1.52 secs for 200 secs after the addition of UTPgammaS at 15 secs by fluo-4AM-based fluorescence assay; assay type: functional, cell-based
T1 sequence (P41231 whole entry): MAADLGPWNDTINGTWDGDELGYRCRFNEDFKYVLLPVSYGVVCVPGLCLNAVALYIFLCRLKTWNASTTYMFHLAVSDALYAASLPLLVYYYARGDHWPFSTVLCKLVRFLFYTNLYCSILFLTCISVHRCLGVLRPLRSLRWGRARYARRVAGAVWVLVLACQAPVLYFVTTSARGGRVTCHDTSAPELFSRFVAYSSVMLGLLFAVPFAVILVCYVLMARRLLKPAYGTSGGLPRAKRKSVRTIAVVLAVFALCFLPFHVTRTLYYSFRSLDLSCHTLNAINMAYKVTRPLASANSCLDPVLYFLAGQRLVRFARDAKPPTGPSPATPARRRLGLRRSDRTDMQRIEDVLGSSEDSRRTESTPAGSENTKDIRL
Procedure, shortened: (§2)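 hP2Y2R in 1321N1 astrocytoma cells. Calcium mobilization was driven by UTPγS. Single-concentration lines: compound at 10 µM, inhibition scored against the 0.1 µM UTPγS response (n=3). For the pKb line, the UTPγS concentration-response curve was run with a single antagonist concentration added, and pKb was calculated from the curve shift with the Gaddum equation.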

P2Y purinoceptor 2 [2] = biological target: T1, P2Y purinoceptor 2; assay: as §1, with “calcium-mobilization at 10 uM” for “calcium-mobilization”, “assay relative to UTPgammaS” for “assay”; assay type: functional, cell-based; procedure, shortened: as §2
P2Y purinoceptor 2 [3] = biological target: T1, P2Y purinoceptor 2; assay: Displacement of (E)-2-((5-(7-Chloro-2-((3-((2-(6-(3-(5,5-difluoro-7,9-dimethyl-5H-5-lambda4,6-lambda4-dipyrrolo[1,2-c:2,1-f ][1,3,2]diazaborinin-3-yl)-propanamido)hexanamido)ethyl)amino)-3-oxopropyl)amino)-4Hbenzo[5,6]cyclohepta[1,2-d]thiazol-4-yl)-2-oxo-4-thioxo-3,4-dihydropyrimidin-1(2H)-yl)methyl)-N-(1H-tetrazol-5-yl)thiazole-4-carboxamide from human N-terminal NLuc-tagged P2Y2R expressed in human 1321N1 cells incubated for 1 hr by furimazine-based NanoBRET assay; assay type: cell-based
Procedure, shortened: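 Competition binding in 1321N1 cells expressing N-terminal NanoLuc-hP2Y2R. The fluorescent tracer was used at 1 µM (or the bodipy A tracer at 100 nM) against increasing concentrations of unlabeled ligand. After furimazine addition the BRET signal was read and pKi estimated; mean ± SEM of separate experiments.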

P2Y purinoceptor 2 [4] = biological target: T1, P2Y purinoceptor 2; assay: Binding affinity to recombinant human N-terminal NLuc-tagged P2Y2R expressed in human 1321N1 cells incubated for 1 hr in presence of AR-C118925 by furimazine-based NanoBRET assay; assay type: cell-based
Procedure, shortened: (§3)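 N-terminally NanoLuc-tagged hP2Y2R was stably expressed in 1321N1 cells. Cells were treated with increasing concentrations of fluorescent conjugate, or a fixed 10 µM for screening, with or without 10 µM AR-C118925 to define nonspecific binding. Furimazine substrate was then added and the BRET signal read. pKd came from saturation binding curves; mean ± SEM of separate experiments.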

P2Y purinoceptor 2 [5] = biological target: T1, P2Y purinoceptor 2; assay: Binding affinity to recombinant human N-terminal NLuc-tagged P2Y2R expressed in human 1321N1 cells at 10 uM incubated for 1 hr in presence of AR-C118925 by furimazine-based NanoBRET assay; assay type: cell-based; procedure, shortened: as §3
P2Y purinoceptor 2 [6] = biological target: T1, P2Y purinoceptor 2; assay: Antagonist activity at human P2Y2R expressed in human 1321N1 cells assessed as inhibition of UTPgammaS-activated calcium-mobilization at 10 uM preincubated for 45 mins measured every 1.52 secs for 200 secs after the addition of UTPgammaS at 15 secs by fluo-4AM-based fluorescence assay; assay type: functional, cell-based; procedure, shortened: as §2
P2Y purinoceptor 2 [7] = biological target: T1, P2Y purinoceptor 2; assay: Binding affinity to human P2Y2R expressed in human 1321N1 cells assessed as localized membrane fluorescence at 100 nM after 30 mins by confocal microscopy; assay type: cell-based
Procedure, shortened: (§4)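 1321N1 astrocytoma cells expressing untagged hP2Y2R were given 100 nM fluorescent ligand and incubated 30 min at 37°C, with or without 10 µM AR-C118925 (1). Single equatorial confocal images were then taken with the fluorescent ligand and/or antagonist still present. Membrane and intracellular fluorescence were examined; images are representative of 4 experiments.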

P2Y purinoceptor 2 [8] = biological target: T1, P2Y purinoceptor 2; assay: Binding affinity to human P2Y2R expressed in human 1321N1 cells assessed as localized membrane fluorescence at 100 nM after 30 mins in presence of AR-C118925 by confocal microscopy; assay type: cell-based; procedure, shortened: as §4
[9] = Drug uptake in human 1321N1 cells assessed as intracellular fluorescence at 100 nM after 30 mins by confocal microscopy; assay type: ADME, cell-based; details: 0.5 h, 0.1 µM; procedure, shortened: as §4

Compound: Cn1cc(C2c3ccc(Cl)cc3C=Cc3sc(N4CCOCC4)nc32)c(=S)[nH]c1=O (configuration not stated)
inhibition (P2Y purinoceptor 2 [2]): < 50%

Compound: CN1CCN(c2nc3c(s2)C=Cc2cc(Cl)ccc2C3c2cn(C)c(=O)[nH]c2=S)CC1 (configuration not stated)
inhibition (P2Y purinoceptor 2 [2]): < 50%

Compound: O=C(CCNc1nc2c(s1)C=Cc1cc(Cl)ccc1C2c1cn(Cc2nc(C(=O)Nc3nnn[nH]3)cs2)c(=O)[nH]c1=S)NCCNC(=O)COc1ccc(/C=C/C2=[N+]3C(=Cc4ccc(-c5cccs5)n4[B-]3(F)F)C=C2)cc1 (configuration not stated)
Kd (P2Y purinoceptor 2 [4]): 891 nM

Compound: O=c1[nH]c(=S)c(C2c3ccccc3CCc3ccccc32)cn1[C@@H]1O[C@H](COP(=O)(O)OP(=O)(O)C(Cl)(Cl)P(=O)(O)O)[C@@H](O)[C@H]1O
pKb (P2Y purinoceptor 2 [1]): 6.59
Ki (P2Y purinoceptor 2 [3]): 83.2 nM
inhibition (P2Y purinoceptor 2 [3]): Dose-dependent effect

Compound: Cc1ccc2c(c1)C=Cc1cc(C)ccc1C2c1cn(Cc2cc(C(=O)NCCOCCOCCNC(=O)COc3ccc(/C=C/C4=[N+]5C(=Cc6ccc(-c7cccs7)n6[B-]5(F)F)C=C4)cc3)cc(C(=O)Nc3nnn[nH]3)c2)c(=O)[nH]c1=S
Kd (P2Y purinoceptor 2 [4]): 759 nM

Compound: Cn1cc(C2c3ccc(Cl)cc3C=Cc3sc(N4CCCCC4)nc32)c(=S)[nH]c1=O (configuration not stated)
inhibition (P2Y purinoceptor 2 [2]): < 50%

Compound: O=c1ccn([C@@H]2O[C@H](COP(=O)(O)OP(=O)(O)OP(=O)(O)S)[C@@H](O)[C@H]2O)c(=O)[nH]1 (some centres not stated)
Ki (P2Y purinoceptor 2 [3]): 3470 nM
inhibition (P2Y purinoceptor 2 [3]): Dose-dependent effect

Compound: Cc1cc(C)n2c1C=C1C=CC(CCC(=O)NCCNC(=O)CCNc3nc4c(s3)C=Cc3cc(Cl)ccc3C4c3cn(C)c(=O)[nH]c3=S)=[N+]1[B-]2(F)F (configuration not stated)
Kd (P2Y purinoceptor 2 [4]): 12300 nM
Activity (P2Y purinoceptor 2 [5]): Active

Compound: CC(C)OCCNc1nc2c(s1)C=Cc1cc(Cl)ccc1C2c1cn(C)c(=O)[nH]c1=S (configuration not stated)
pKb (P2Y purinoceptor 2 [1]): 6.49

Compound: Cc1cc(C)n2c1C=C1C=CC(CCC(=O)NCCCCCC(=O)NCCOCCOCCNC(=O)CCNc3nc4c(s3)C=Cc3cc(Cl)ccc3C4c3cn(C)c(=O)[nH]c3=S)=[N+]1[B-]2(F)F (configuration not stated)
Kd (P2Y purinoceptor 2 [4]): 4170 nM
Activity (P2Y purinoceptor 2 [5]): Active

Compound: CCOCCNc1nc2c(s1)C=Cc1cc(Cl)ccc1C2c1cn(C)c(=O)[nH]c1=S (racemic)
pKb (P2Y purinoceptor 2 [1]): 6.73

Compound: CCOCCNc1nc2c(s1)C=Cc1cc(Cl)ccc1[C@H]2c1cn(C)c(=O)[nH]c1=S
pKb (P2Y purinoceptor 2 [1]): 6.74 to 6.78
inhibition (P2Y purinoceptor 2 [3]): Dose-dependent effect

Compound: O=C(CCCCCNC(=O)COc1ccc(/C=C/C2=[N+]3C(=Cc4ccc(-c5cccs5)n4[B-]3(F)F)C=C2)cc1)NCCNC(=O)CCNc1nc2c(s1)C=Cc1cc(Cl)ccc1C2c1cn(Cc2nc(C(=O)Nc3nnn[nH]3)cs2)c(=O)[nH]c1=S (configuration not stated)
Kd (P2Y purinoceptor 2 [4]): 129 nM
pKb (P2Y purinoceptor 2 [6]): 5.69
Activity (P2Y purinoceptor 2 [7]): Active
Activity (P2Y purinoceptor 2 [8]): inactive
Drug uptake [9]: Not Active

Compound: Cc1cc(C)n2c1C=C1C=CC(CCC(=O)NCCCCCC(=O)NCCNC(=O)CCNc3nc4c(s3)C=Cc3cc(Cl)ccc3C4c3cn(C)c(=O)[nH]c3=S)=[N+]1[B-]2(F)F (configuration not stated)
pKb (P2Y purinoceptor 2 [1]): 6.3
Kd (P2Y purinoceptor 2 [4]): 2140 nM
Ki (P2Y purinoceptor 2 [3]): 398 nM
inhibition (P2Y purinoceptor 2 [3]): Dose-dependent effect
Activity (P2Y purinoceptor 2 [5]): Active

Compound: Cc1ccc2c(c1)C=Cc1cc(C)ccc1C2c1cn(Cc2cc(C(=O)NCCNC(=O)COc3ccc(/C=C/C4=[N+]5C(=Cc6ccc(-c7cccs7)n6[B-]5(F)F)C=C4)cc3)cc(C(=O)Nc3nnn[nH]3)c2)c(=O)[nH]c1=S
Kd (P2Y purinoceptor 2 [4]): 2750 nM

Compound: Cc1cc(C)n2c1C=C1C=CC(CCC(=O)NCCNC(=O)CCNc3nc4c(s3)C=Cc3cc(Cl)ccc3C4c3cn(Cc4nc(C(=O)Nc5nnn[nH]5)cs4)c(=O)[nH]c3=S)=[N+]1[B-]2(F)F (configuration not stated)
Kd (P2Y purinoceptor 2 [4]): 89.1 nM

The next lines start with the values.

pKb (P2Y purinoceptor 2 [1]): 6.6
Compound: COCCNc1nc2c(s1)C=Cc1cc(Cl)ccc1C2c1cn(C)c(=O)[nH]c1=S (racemic)

inhibition (P2Y purinoceptor 2 [2]): < 50%
Compound: Cn1cc(C2c3ccc(Cl)cc3C=Cc3sc(NCc4ccccc4)nc32)c(=S)[nH]c1=O (configuration not stated)

inhibition (P2Y purinoceptor 2 [2]): < 50%
Compound: Cn1cc(C2c3ccc(Cl)cc3C=Cc3sc(-c4ccccc4)nc32)c(=S)[nH]c1=O (configuration not stated)

inhibition (P2Y purinoceptor 2 [3]): Dose-dependent effect
Compound: Cc1ccc2c(c1)C=Cc1cc(C)ccc1C2c1cn(Cc2ccc(C(=O)Nc3nnn[nH]3)o2)c(=O)[nH]c1=S

pKb (P2Y purinoceptor 2 [1]): 6.43
Compound: Cc1ccc2c(c1)C=Cc1cc(C)ccc1C2c1cn(Cc2nc(C(=O)O)cs2)c(=O)[nH]c1=S

inhibition (P2Y purinoceptor 2 [2]): < 50%
Compound: Cn1cc(C2c3ccc(Cl)cc3C=Cc3sc(NCCc4ccccc4)nc32)c(=S)[nH]c1=O (configuration not stated)

inhibition (P2Y purinoceptor 2 [2]): < 50%
Compound: Cc1ccc2c(c1)C=Cc1cc(C)ccc1C2c1cn(C)c(=O)[nH]c1=S

pKb (P2Y purinoceptor 2 [1]): 6.48
Compound: Cc1nc2c(s1)C=Cc1cc(Cl)ccc1C2c1cn(Cc2nc(C(=O)Nc3nnn[nH]3)cs2)c(=O)[nH]c1=S (configuration not stated)

pKb (P2Y purinoceptor 2 [1]): 5.82
Compound: COCCNc1nc2c(s1)C=Cc1cc(Cl)ccc1C2c1cn(C)c(=O)[nH]c1=S (stereo in doubt; 21)

inhibition (P2Y purinoceptor 2 [2]): < 50%
Compound: Cn1cc(C2c3ccc(Cl)cc3C=Cc3sc(Nc4ccccc4)nc32)c(=S)[nH]c1=O (configuration not stated)

pKb (P2Y purinoceptor 2 [1]): 7.11
Ki (P2Y purinoceptor 2 [3]): 129 nM
inhibition (P2Y purinoceptor 2 [3]): Dose-dependent effect
Compound: Cc1ccc2c(c1)C=Cc1cc(C)ccc1C2c1cn(Cc2nc(C(=O)Nc3nnn[nH]3)cs2)c(=O)[nH]c1=S

pKb (P2Y purinoceptor 2 [1]): 6.56
Compound: Cn1cc(C2c3ccc(Cl)cc3C=Cc3sc(N)nc32)c(=S)[nH]c1=O (configuration not stated)

pKb (P2Y purinoceptor 2 [1]): < 5
inhibition (P2Y purinoceptor 2 [2]): < 50%
inhibition (P2Y purinoceptor 2 [3]): Dose-dependent effect
Compound: CCOCCNc1nc2c(s1)C=Cc1cc(Cl)ccc1[C@@H]2c1cn(C)c(=O)[nH]c1=S

pKb (P2Y purinoceptor 2 [1]): 5.99
Ki (P2Y purinoceptor 2 [3]): 1550 nM
inhibition (P2Y purinoceptor 2 [3]): Dose-dependent effect
Compound: Cc1nc2c(s1)C=Cc1cc(Cl)ccc1C2c1cn(C)c(=O)[nH]c1=S (configuration not stated)

pKb (P2Y purinoceptor 2 [1]): 6.63
Compound: COCCNc1nc2c(s1)C=Cc1cc(Cl)ccc1C2c1cn(C)c(=O)[nH]c1=S (stereo in doubt; 20)

inhibition (P2Y purinoceptor 2 [2]): < 50%
Compound: Cn1cc(C2c3ccc(Cl)cc3C=Cc3sc(NCCOc4ccccc4)nc32)c(=S)[nH]c1=O (configuration not stated)
